Screens deposited in PubChem by Johns Hopkins Ion Channel Center.
The list is not random: actives were taken first. Their share in the collection is about 3.5%.
RGS4 act – RGS4 potentiation or activation; AID 463111; HEK293 M3R/inducible RGS4, carbachol calcium flux Fluo4; hits give low values; 310,000 tested, 0.92% active; B-score at 10 µM;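 active = B-score of the integrated calcium signal more than 4 SD below the library mean, with starting fluorescence not abnormally high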;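 also: negative B-score means reduced calcium response which marks RGS4 activation or potentiation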
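Assay system: Inducible-RGS4 HEK293 cells carrying M3 receptor | Schedule: Compound preincubation 20 min at room temperature before agonist | Signal: Kinetic calcium fluorescence imaging with Fluo4-AM dye, 2 µM | Read-out basis: B score from integrated fluorescence ratio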
MrgX1 antag – human MrgX1 receptor antagonism, primary screen. 310,000 tested, 1.3% active. MRGX1-HEK293 calcium flux, Fluo-4, BAM8-22 antagonism; hits give low values. Q96LB2. B-score at 10 µM. AID 588676;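 active = calcium-response B-score plate-corrected more than 3 library SD below zero, starting fluorescence within 5 deviations, no agonist response on first addition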;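 also: peak minus trough fluorescence over baseline after final BAM8-22 challenge near maximal dose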
Target sequence (Q96LB2 whole entry, looked up): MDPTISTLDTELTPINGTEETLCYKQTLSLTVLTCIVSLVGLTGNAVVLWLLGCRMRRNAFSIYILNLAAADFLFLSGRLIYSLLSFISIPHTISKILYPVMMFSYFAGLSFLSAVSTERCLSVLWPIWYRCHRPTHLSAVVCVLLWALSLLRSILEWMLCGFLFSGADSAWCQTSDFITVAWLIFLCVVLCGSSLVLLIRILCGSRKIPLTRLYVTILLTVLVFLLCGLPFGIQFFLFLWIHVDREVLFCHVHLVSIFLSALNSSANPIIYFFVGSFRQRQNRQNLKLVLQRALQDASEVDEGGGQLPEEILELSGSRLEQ
MrgX1 agonist – activates human MrgX1 receptor signaling. AID 588627. Q96LB2. MrgX1-HEK293 cells, Fluo-4 calcium fluorescence, agonist mode; hits give high values. B-score at 10 µM. 310,000 tested, 0.44% active;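 active = calcium response B-score plate-corrected fluorescence ratio at least 3 library SD, with starting fluorescence B-score inside 5 SD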
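Material: HEK293 cells stably expressing human MrgX1 receptor | Quantity: 15,000 cells per well | Times: Cells plated overnight, dye loaded 0.5 h 37 °C, 0.5 h room temperature | Measured by: Kinetic Fluo-4 NW fluorescence of intracellular calcium | Control set: Positive and negative controls per plate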
MrgX1 allo act – human MrgX1 positive allosteric modulation, primary screen; Q96LB2; MrgX1-HEK293, Fluo-4 calcium flux, FDSS; hits give high values; B-score at 10 µM; 310,000 tested, 0.63% active; AID 588675;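 active = plate-corrected calcium response at least 3 library SD above typical, normal starting fluorescence, not activating the receptor alone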;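 also: compound read alongside a low EC10 to EC30 dose of BAM8-22 agonist; peak minus trough fluorescence over baseline measured at the second addition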
RGS4 inh – inhibitors of human RGS4; B-score at 10 µM; 310,000 tested, 0.45% active; P49798; HEK293 M3R/RGS4 inducible, Fluo-4 calcium flux; hits give high values; triggered by carbachol at its EC20;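 active = B-score, a plate-corrected calcium signal, over three deviations above library mean, with baseline fluorescence within five deviations of library mean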;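 also: RGS4 expression induced by doxycycline in cells with stable M3 receptor; B-score is computed from the integrated fluorescence ratio over baseline after carbachol; higher B-score means a larger calcium signal and so more RGS4 inhibition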
Target sequence (P49798 whole entry, looked up): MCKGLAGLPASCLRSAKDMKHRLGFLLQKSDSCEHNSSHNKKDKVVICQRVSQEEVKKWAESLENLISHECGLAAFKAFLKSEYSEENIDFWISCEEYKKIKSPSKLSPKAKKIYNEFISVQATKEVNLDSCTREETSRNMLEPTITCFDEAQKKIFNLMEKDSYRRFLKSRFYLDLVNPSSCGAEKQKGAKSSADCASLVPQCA
* = called active by the depositor; i = inactive; x = no result given.

SMILES	RGS4 act	MrgX1 antag	MrgX1 agonist	MrgX1 allo act	RGS4 inh
CCOc1cccc(CNc2ccc(O)cc2)c1OCc1ccc(Cl)cc1Cl	i	i	i	i	i
Cc1cccn2c(=O)c(/C=C(\C#N)S(=O)(=O)c3ccccc3)c(N3CCN(Cc4ccccc4)CC3)nc12	-7.2*	i	i	i	i
c1ccc(-c2ccccc2OCCCCN2CCCCCC2)cc1	-7*	i	i	i	i
O=c1ccnc(Sc2ncccc2[N+](=O)[O-])[nH]1	i	-5*	i	i	i
N#C/C(=C\c1ccc(O)c(O)c1)C(=O)NCCCc1ccccc1	i	i	i	6.7*	i
CC1CCCN(S(=O)(=O)c2ccc(C(=O)Nc3nnc(-c4ccco4)o3)cc2)C1 (configuration not stated)	i	i	i	i	i
COc1ccc(/C=N\NC(=O)CNC(=O)C2COc3ccccc3O2)cc1[N+](=O)[O-] (configuration not stated)	i	i	i	i	i
N#Cc1ccc(NC(=O)CNc2cc(S(=O)(=O)N3CCOCC3)ccc2NCC2CCCO2)cc1 (configuration not stated)	i	i	i	6.6*	i
CN1CCN(S(=O)(=O)c2cccc(C(=O)Nc3nc(-c4ccccc4)cs3)c2)CC1	i	i	i	i	i
Cc1cc(NC(=O)CSCC(=O)OC(C)C(=O)N(C)Cc2ccccc2)no1 (configuration not stated)	i	-7.4*	i	i	i
Cn1c(O)c(/C=N/NC(=O)c2cc3ccccc3cc2O)c2ccccc21	-7.6*	i	50*	i	i
Cc1ccc(Sc2c([N+](=O)[O-])ncn2C)cc1	i	i	i	i	i
O=C(COc1ccc(CO)cc1)Nc1ccc(F)cc1	i	i	i	i	i
COc1cnn(-c2ccc(Br)cc2)c(=O)c1SCc1ccccc1	i	i	i	i	i
COc1ccc(N2CCN(S(=O)(=O)CCNC(=O)c3cccs3)CC2)cc1	i	i	i	i	i
O=C(/C=C/c1ccco1)NCC(=O)N/N=C/c1ccc(Cl)cc1	i	-5*	i	i	i
Cc1nn(Cc2c(Cl)cccc2Cl)c(C)c1NC(=O)CCCn1nc(C)c([N+](=O)[O-])c1C	i	-4.5*	i	i	i
CCn1nc(CC(=O)Nc2ccc(-n3cnnn3)c(OC)c2)c2ccccc2c1=O	i	-5.2*	i	i	i
NC(=O)C1CCN(CC(=O)N2N=CCC2c2ccccc2)CC1 (configuration not stated)	i	-5.8*	i	i	i
Cc1cc(C)c(S(=O)(=O)/N=C2/C=C(Sc3ncn[nH]3)C(=O)c3ccccc32)cc1C	x	i	i	6.8*	x
CCN1C(=O)[C@H]2[C@@H](c3ccc(C)cc3)N3C(=O)N(c4ccccc4)C(=O)[C@@]3(C)[C@H]2C1=O	i	i	i	i	i
Cc1cccc(N(C(=O)c2snc(C(N)=O)c2N)C(C(=O)NCc2ccccc2)c2ccncc2)c1 (configuration not stated)	i	i	i	i	i
CCc1cc(=O)[nH]c(SCc2cccnc2)n1	i	i	i	i	i
CC(=O)NNC(=O)c1nc(-c2ccccc2)c(C)o1	i	i	i	i	i
O=C(c1cc(-c2ccncc2)nc2ccc(Br)cc12)N1CCN(c2ccccn2)CC1	i	i	i	i	i
SMILES	RGS4 act	MrgX1 antag	MrgX1 agonist	MrgX1 allo act	RGS4 inh
Cc1oc(-c2ccccc2F)nc1CS(=O)(=O)CC(=O)NCCN(C)C1CCCCC1	i	-5.7*	i	i	i
Cc1ccc(F)c(Oc2cc(NN3CCCCC3)c([N+](=O)[O-])cc2[N+](=O)[O-])c1	-7.4*	i	i	i	i
O=C(O)c1cccc(-c2ccc(/C=C3/SC(=Nc4ccccc4)N(Cc4cccnc4)C3=O)o2)c1	i	-5.1*	i	i	i
O=C(Nc1ccccc1-c1ccccc1)NC1CC2CCCC(C1)N2CCc1ccccc1 (configuration not stated)	-7.1*	i	i	i	i
Cc1ccc(C(c2sc3nc(C)nn3c2O)N2CCN(c3ccccc3F)CC2)cc1 (configuration not stated)	i	-5.2*	i	i	i
COc1ccc(OCC(=O)Nc2ccc3c(c2)nc(CCNC(C)=O)n3C)cc1	i	i	i	i	i
COc1ccccc1CNC(=O)N1CCN(S(=O)(=O)c2ccccc2)CC1	i	i	i	i	i
Cc1ccc(C(=O)N/N=C/C=C/c2ccccc2)o1	i	-7*	i	i	i
O=C(O)c1ccccc1C(=O)c1ccc(Sc2ccc(Cl)cc2)c([N+](=O)[O-])c1	i	i	38*	i	i
COc1ccc(Cc2nc3ccc(C(=O)NC(C)Cc4ncccc4C)cc3o2)cc1OC (configuration not stated)	-7*	i	i	i	i
CCOc1ccc(NC(=O)CSc2nnc(CNC(=O)c3ccco3)o2)cc1	i	i	i	i	i
COc1cc(/C=N/NC(=O)COc2ccc([N+](=O)[O-])cc2)ccc1OCC(=O)N1CCOCC1	i	i	i	i	i
COC(=O)Cn1c(=NC(=O)c2ccc(Cl)s2)sc2cc(C)ccc21	i	-5.9*	i	i	i
Cn1c2ccccc2c2cc(/C=N/NC(=O)c3ccc(O)cc3O)ccc21	i	i	i	i	i
CC(C)n1nc(C(=O)Nc2cccc(S(=O)(=O)NCc3ccco3)c2)c2ccccc2c1=O	-7.2*	i	i	i	i
O=C(O)COc1ccc(/C=N/Nc2nc(Nc3ccccc3)nc(N3CCCCC3)n2)cc1	i	i	i	i	i
CSC[C@@H]1NC(=S)N(c2ccc(C)cc2)C1=O	i	i	i	i	i
COc1ccc(N2C(=O)CCC(C(=O)N3CCCCC3)C2c2ccc(F)cc2)cc1 (configuration not stated)	i	i	i	i	i
Cc1ccc2c(Cl)c(C(=O)Nc3cccnc3)sc2c1	i	i	i	i	i
COc1ccccc1CNC(=O)C1CCC(CNS(=O)(=O)c2ccccc2)CC1 (configuration not stated)	i	i	i	i	i
NC(=O)c1ccc[n+]([C@H]2O[C@@H](COP(=O)([O-])OP(=O)(O)OC[C@H]3O[C@@H](n4cnc5c(N)ncnc54)[C@H](O)[C@@H]3O)[C@H](O)[C@@H]2O)c1	x	i	34*	i	x
O=C(Nc1ccn([C@H]2CC[C@@H](CO)O2)c(=O)n1)c1ccccc1	i	i	i	i	i
